Data on 6 compounds can be found in ChEMBL document CHEMBL4732032, “Discovery of novel JAK2 and EGFR inhibitors from a series of thiazole-based chalcone derivatives” (RSC Med Chem, 2021).

Assay [1] is described as follows: Antiproliferative activity against human HMC 1.1 cells harboring KIT V560G mutant assessed as inhibition of cell proliferation measured after 72 hrs by MTS assay. The class given is functional, cell-based. The settings on record: HMC-1.1, 72 h. On the technique in general: Tetrazolium assays rely on reduction of a dye to a coloured formazan, in cell work by metabolically active cells.

The test system of the next assay is A549. The experiment in a line: Cytotoxicity against human A549 cells expressing EGFR assessed as reduction in cell viability incubated for 72 hrs by MTT assay. The settings on record: A549, 72 h. It is filed as functional, cell-based.
For assay [2], the target named is T1, Epidermal growth factor receptor (Homo sapiens, UniProt P00533). The experiment in a line: Inhibition of human EGFR TK domain expressed in Escherichia coli BL21 (DE3) pLysS using poly-Glu-Tyr (51 to 68 residues) as substrate incubated for 1 hr by ADP-Glo assay.
The subject of a further assay is Vero. Briefly: Cytotoxicity against African green monkey Vero cells assessed as reduction in cell viability incubated for 72 hrs by MTT assay. The settings on record: Chlorocebus sabaeus.
A short description of assay [3]: Potency index, ratio of erlotinib IC50 to test compound IC50 human A549 cells expressing EGFR assessed as reduction in cell viability incubated for 72 hrs by MTT assay. The class given is functional.
A further assay has as its system A-431. The experiment in a line: Cytotoxicity against human A-431 cells expressing EGFR assessed as reduction in cell viability incubated for 72 hrs by MTT assay. It is filed as functional, cell-based. The settings on record: A-431, 72 h.
For assay [4], the target named is Tyrosine-protein kinase JAK2 (Homo sapiens, UniProt O60674). Briefly: Inhibition of recombinant human JAK2 JH1 domain expressed in baculovirus infected insect cells using poly-Glu-Tyr (51 to 68 residues) as substrate incubated for 1 hr in presence of ATP by ADP-Glo assay. For orientation: ADP-Glo first removes unused ATP, then detects ADP through luciferase.
A short description of assay [5]: Potency index, ratio of ruxolitinib IC50 to test compound IC50 for human HEL 92.1.7 cells expressing JAK2 assessed as reduction in cell viability incubated for 72 hrs by presto blue reagent assay. It is filed as functional.
The test system of another assay is TF-1. Briefly: Cytotoxicity against human TF-1 cells expressing JAK2 assessed as reduction in cell viability incubated for 72 hrs by presto blue reagent assay. It is filed as functional, cell-based. Particulars: TF-1, 72 h.
The next assay deals with HEL 92.1.7. Briefly: Cytotoxicity against human HEL 92.1.7 cells expressing JAK2 assessed as reduction in cell viability incubated for 72 hrs by presto blue reagent assay. It is filed as functional, cell-based. The settings on record: HEL 92.1.7, 72 h.
In assay [6] the target is T1, Epidermal growth factor receptor. Briefly: Inhibition of EGFR (unknown origin). The method in brief:
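ADP-Glo luminescent kinase assay in 40 mM Tris–HCl pH 7.5, 20 mM MgCl2, 0.1 mg/mL BSA. EGFR added at 1.25 ng/μL with inhibitor, then a mix of 5 μM ATP and 2.5 μM poly(Glu-Tyr); reaction run 1 h at room temperature. ADP-Glo reagent added for 40 min, then detection reagent for 30 min. Run in triplicate; % inhibition calculated against a no-inhibitor control.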

T1 sequence (P00533 whole entry, the tested form may be a part): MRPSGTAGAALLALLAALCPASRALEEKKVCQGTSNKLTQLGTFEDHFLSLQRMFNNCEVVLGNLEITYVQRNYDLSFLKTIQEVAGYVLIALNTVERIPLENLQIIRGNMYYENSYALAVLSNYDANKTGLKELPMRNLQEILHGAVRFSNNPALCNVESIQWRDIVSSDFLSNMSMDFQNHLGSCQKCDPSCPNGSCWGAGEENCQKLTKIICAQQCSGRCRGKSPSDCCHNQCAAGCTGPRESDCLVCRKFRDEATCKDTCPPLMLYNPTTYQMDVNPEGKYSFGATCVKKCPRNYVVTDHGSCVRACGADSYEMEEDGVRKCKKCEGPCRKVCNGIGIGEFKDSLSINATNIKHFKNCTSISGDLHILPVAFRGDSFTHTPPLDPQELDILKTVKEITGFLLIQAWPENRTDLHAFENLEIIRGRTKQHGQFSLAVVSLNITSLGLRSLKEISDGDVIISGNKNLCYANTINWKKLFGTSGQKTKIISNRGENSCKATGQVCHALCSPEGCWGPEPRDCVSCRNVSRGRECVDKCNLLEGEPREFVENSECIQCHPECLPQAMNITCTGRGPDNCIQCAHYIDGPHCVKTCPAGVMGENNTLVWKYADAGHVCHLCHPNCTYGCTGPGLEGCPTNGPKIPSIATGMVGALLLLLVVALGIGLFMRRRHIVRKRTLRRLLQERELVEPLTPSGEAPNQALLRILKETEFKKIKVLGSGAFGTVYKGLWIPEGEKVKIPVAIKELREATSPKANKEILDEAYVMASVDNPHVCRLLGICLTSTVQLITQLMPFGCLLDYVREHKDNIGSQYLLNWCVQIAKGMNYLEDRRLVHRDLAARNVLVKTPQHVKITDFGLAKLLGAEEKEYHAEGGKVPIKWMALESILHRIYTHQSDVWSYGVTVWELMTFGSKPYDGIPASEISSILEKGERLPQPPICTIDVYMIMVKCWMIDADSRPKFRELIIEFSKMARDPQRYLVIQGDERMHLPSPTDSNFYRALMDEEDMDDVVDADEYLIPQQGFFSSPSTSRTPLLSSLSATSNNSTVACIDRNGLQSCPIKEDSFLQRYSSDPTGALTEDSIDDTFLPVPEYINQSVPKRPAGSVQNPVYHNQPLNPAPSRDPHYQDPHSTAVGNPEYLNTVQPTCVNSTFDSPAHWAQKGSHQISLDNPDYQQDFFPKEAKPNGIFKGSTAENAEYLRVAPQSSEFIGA
Tyrosine-protein kinase JAK2, sequence (O60674 whole entry, the tested form may be a part): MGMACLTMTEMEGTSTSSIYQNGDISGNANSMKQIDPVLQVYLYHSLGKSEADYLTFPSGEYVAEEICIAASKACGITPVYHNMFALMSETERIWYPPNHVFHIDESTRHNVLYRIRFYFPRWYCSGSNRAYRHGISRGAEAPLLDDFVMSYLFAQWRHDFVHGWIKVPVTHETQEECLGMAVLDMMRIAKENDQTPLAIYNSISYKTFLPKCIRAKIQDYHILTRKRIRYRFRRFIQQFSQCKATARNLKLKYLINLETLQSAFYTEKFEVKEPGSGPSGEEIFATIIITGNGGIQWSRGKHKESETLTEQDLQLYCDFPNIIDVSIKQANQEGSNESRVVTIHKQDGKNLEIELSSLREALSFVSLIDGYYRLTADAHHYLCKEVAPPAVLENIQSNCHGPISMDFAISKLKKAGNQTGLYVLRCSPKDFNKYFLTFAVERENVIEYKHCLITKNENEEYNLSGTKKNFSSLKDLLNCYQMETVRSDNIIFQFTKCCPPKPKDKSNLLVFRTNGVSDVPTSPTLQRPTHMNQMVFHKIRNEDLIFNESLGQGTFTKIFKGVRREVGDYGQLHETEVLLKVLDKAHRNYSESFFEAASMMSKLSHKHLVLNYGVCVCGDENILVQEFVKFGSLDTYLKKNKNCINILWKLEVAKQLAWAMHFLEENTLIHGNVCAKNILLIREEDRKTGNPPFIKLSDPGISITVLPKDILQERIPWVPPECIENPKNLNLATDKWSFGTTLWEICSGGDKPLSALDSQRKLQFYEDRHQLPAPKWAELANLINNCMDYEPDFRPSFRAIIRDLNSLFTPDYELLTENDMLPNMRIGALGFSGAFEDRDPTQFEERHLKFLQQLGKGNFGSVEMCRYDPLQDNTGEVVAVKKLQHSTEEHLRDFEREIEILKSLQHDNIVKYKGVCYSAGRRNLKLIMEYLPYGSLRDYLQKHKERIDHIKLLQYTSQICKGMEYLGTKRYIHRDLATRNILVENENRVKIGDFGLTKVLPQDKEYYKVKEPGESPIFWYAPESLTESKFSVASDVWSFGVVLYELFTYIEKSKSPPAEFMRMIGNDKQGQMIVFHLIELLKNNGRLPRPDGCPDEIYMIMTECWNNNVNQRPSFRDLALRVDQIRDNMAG

Take `Cc1cn(-c2cc(NC(=O)c3ccc(Nc4nc(-c5cccnc5)cs4)c(C)c3)cc(C(F)(F)F)c2)cn1`: the IC50 (as a rule, the midpoint of a concentration-inhibition curve) in [1] is 0.138 µM.
Consider `CNc1nc(C)c(C(=O)/C=C/c2ccc(O)cc2)s1`, for which the concentration for half-maximal inhibition (IC50) in the assay on A549 was 16.3 µM; in assay [2], 0.0337 µM; in the assay on Vero, over 100 µM; in the assay with A-431, 8.04 µM; in assay [4], 0.0339 µM. In assay [3], the “Ratio IC50” value was 2.
Take `CNc1nc(C)c(C(=O)/C=C/c2cccs2)s1`: the concentration for half-maximal inhibition (IC50) in the assay with A549 is 62.1 µM; in the assay on Vero, over 100 µM; in the assay with A-431, 28.5 µM.
As to `CNc1nc(C)c(C(=O)/C=C/c2ccsc2)s1`, the “Ratio IC50” value in [5] turned out to be 2. Moreover, the IC50 in assay [2] worked out at 0.144 µM; in the assay on TF-1 it was 32 µM; in assay [4], 0.0176 µM; in the assay with HEL 92.1.7 it was 9.96 µM.
In the case of `CNc1nc(C)c(C(=O)/C=C/c2nccs2)s1`, the “Ratio IC50” value in [5] turned out to be 2. The half-maximal inhibitory concentration (IC50) was 0.256 µM in assay [2]; 30.2 µM with TF-1; over 100 µM with Vero; 0.0203 µM in [4]; 6.89 µM in the assay with HEL 92.1.7.
`O=C(Cc1csc2nc3ccccc3n12)Nc1ccccc1O`: the half-maximal inhibitory concentration (IC50) in assay [6] came to 0.055 µM.
